An excerpt weighted towards active compounds, which were near 4% of everything screened.
KCNQ1 inh – inhibitors of human KCNQ1 potassium channel. CHO-K1 KCNQ1, FluxOR thallium flux fluorescence; hits give high values. B-score at 10 µM. 310,000 compounds, 1.3% hits. AID 2642;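 active = compounds whose thallium flux B-score, printed positive for inhibition, exceeds three library SD while starting fluorescence stays within three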;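 also: channel opened by potassium depolarization with thallium stimulus after 20 min compound exposure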
KCNQ1 pot – potentiates or activates the human KCNQ1 potassium channel; P51787; CHO-K1 KCNQ1, thallium flux FluxOR fluorescence; hits give high values; B-score at 10 µM; 310,000 compounds, 0.35% hits; AID 2648;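 active = fluorescence ratio B-score, a plate-corrected score, at least three library SD, with initial intensity B-score within 5 SD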
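Assay system: stable KCNQ1 CHO-K1 line; medium: assay buffer, equal DMSO in all wells; timing: 90 min dye loading and 20 min compound exposure, both at room temperature; technique: kinetic FluxOR thallium fluorescence, 10-s 1-Hz baseline, 110-s post-stimulus read; read-out basis: B score of baseline-normalized fluorescence ratio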
KCNK3 block – human KCNK3 channel inhibition, primary screen; O14649; CHO-KCNK3 thallium flux, FluxOR fluorescence; hits give low values; B-score at 10 µM; 340,000 compounds, 0.84% hits; AID 602410;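 active = B-score under library mean minus 4 SD, starting fluorescence ratio at most library mean plus 5 SD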;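 also: more negative B-score means stronger inhibition of thallium flux through KCNK3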
hERG protect – shields human hERG channel from block by proarrhythmic agents; Q12809; AID 1511; 310,000 compounds, 0.51% hits; activation (rescue from dofetilide block), less the hit threshold, % at 10 µM; CHO-hERG, FluxOR thallium flux, dofetilide IC70 present;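 active = activation above the mean of controls blocked by dofetilide plus 5 SD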;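 also: thallium influx through hERG after potassium depolarization seen as dye fluorescence rise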
PHOSPHO1 block – PHOSPHO1 (human) inhibition | Q8TCT1 | recombinant PHOSPHO1, absorbance phosphatase assay | inhibition, % at 13.3 µM | 290,000 compounds, 1.1% hits | AID 1565; in the data active = inhibition above about 60%
Target sequence (Q8TCT1 whole entry, looked up): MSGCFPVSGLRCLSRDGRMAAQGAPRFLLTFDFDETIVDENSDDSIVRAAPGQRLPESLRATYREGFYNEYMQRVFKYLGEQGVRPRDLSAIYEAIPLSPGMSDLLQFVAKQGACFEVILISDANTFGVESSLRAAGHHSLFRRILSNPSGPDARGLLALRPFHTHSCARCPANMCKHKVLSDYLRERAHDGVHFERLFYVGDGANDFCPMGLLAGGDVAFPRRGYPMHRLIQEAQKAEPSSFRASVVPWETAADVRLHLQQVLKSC
KCNK9 inh – human KCNK9 channel inhibition; Q9NPC2; HEK293 KCNK9, FluxOR thallium flux fluorescence; hits give low values; B-score at 10 µM; 310,000 compounds, 1.2% hits;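 active = ratio B-score over 3 SD below the library mean, with starting fluorescence within 5 SD of its mean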;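 also: negative B-score means less thallium flux so channel inhibition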
Target sequence (Q9NPC2 whole entry, looked up): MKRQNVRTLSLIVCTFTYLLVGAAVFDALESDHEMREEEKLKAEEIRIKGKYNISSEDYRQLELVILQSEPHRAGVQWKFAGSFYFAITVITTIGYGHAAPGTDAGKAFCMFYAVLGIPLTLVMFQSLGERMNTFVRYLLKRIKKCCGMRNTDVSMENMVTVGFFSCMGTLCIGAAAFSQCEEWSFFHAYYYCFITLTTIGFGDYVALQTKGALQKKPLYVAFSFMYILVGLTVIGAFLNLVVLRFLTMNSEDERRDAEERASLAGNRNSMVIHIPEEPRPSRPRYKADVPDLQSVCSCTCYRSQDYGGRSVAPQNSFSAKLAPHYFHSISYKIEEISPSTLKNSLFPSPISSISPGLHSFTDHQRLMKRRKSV
Hits are given with their value; n = inactive; x = no result given.

SMILES	KCNQ1 inh	KCNQ1 pot	KCNK3 block	hERG protect	PHOSPHO1 block	KCNK9 inh
CCC(C)NC(=O)C(=O)NCC1CCCN1CC (centres undefined)	n	n	n	n	n	n
N#Cc1ccc(/C=C/C(=O)c2cccnc2)cc1	6	n	n	n	n	n
CCN(CC)C(=O)CSC1=C(C#N)C(c2cccs2)C=C(C)N1 (centres undefined)	n	n	n	n	94	n
COC(=O)c1cc(=O)nc2sc(-c3cccs3)nn12	n	n	n	n	n	n
COc1cc(OC)cc(C(=O)NCC(=O)OCC(=O)c2ccc3c(c2)-c2ccccc2C3)c1	n	n	n	n	n	n
CC1CCN(C(=O)CSc2nc3ccccc3c(=O)n2Cc2ccc3c(c2)OCO3)CC1	n	n	n	n	n	n
CCCN1C=CC(=C/C=C(\C#N)C(=O)OCC)C=C1	12	n	x	n	n	n
Cc1ccccc1N1CCN(c2ncnc3c2cnn3Cc2ccc(Cl)cc2)CC1	n	n	n	n	n	n
CCCCC12CN3CCN(CC(C3)/C1=N\NC(=O)Nc1ccccc1)C2	n	n	n	n	n	n
N#C/C(=C\c1ccccc1O)C(=O)Nc1cccnc1	n	n	n	n	n	n
O=C(NCCCl)Nc1ccc(Cl)c([N+](=O)[O-])c1	10	n	n	n	n	n
O=C(Cc1ccc(NC(=O)C2CCN(C(=O)c3ccccc3)CC2)cc1)Nc1cccc(C(=O)N2CCCCC2)c1	x	x	n	x	x	x
COc1ccccc1Oc1ncnc2sccc12	n	n	n	n	60.9	n
CCCCCCCn1ccc(=N)cc1	n	n	n	n	n	n
CCN(CC(=O)Nc1ccc(NC(C)=O)cc1)C(=O)c1cccc(N2C(=O)c3ccccc3C2=O)c1	x	x	n	x	x	x
Cc1cc(C)c(Cc2c(C)nc3c(C(=O)NCc4ccco4)cnn3c2C)c(C)c1	n	n	n	n	n	-7.29
c1ccc(Cc2c[nH]c3ccccc23)cc1	n	n	n	n	n	n
Nc1ccc(C2(c3ccc(N)cc3)OC(=O)c3ccccc32)cc1	n	n	n	n	n	n
CC(NC(=O)COC(=O)c1cc([N+](=O)[O-])ccc1N1CCOCC1)c1ccccc1 (centres undefined)	n	n	n	n	61.0	n
N#C/C(=C/c1ccc(N2CCOCC2)o1)C(=O)Nc1ccccc1	n	n	n	n	n	-6.6
CN(NS(=O)(=O)c1ccc(Cl)cc1)c1nc(C(F)(F)F)nc2ccccc12	n	n	n	n	n	-7.61
Cc1cc(C)c2[nH]c(=S)cc(C)c2c1	n	n	n	n	104	n
Clc1ccc(N=C2SCC3CCCCN23)cc1 (centres undefined)	n	n	n	n	n	n
CCN1C(=O)C(CC(=O)Nc2ccc(OC)cc2)N(CCc2ccc(OC)cc2)C1=S (centres undefined)	6	n	n	n	n	n
O=C(CCl)NCCCCCCCCCNC(=O)CCl	n	n	n	n	n	n
SMILES	KCNQ1 inh	KCNQ1 pot	KCNK3 block	hERG protect	PHOSPHO1 block	KCNK9 inh
CC(=O)Nc1nc(=S)n(-c2ccccc2)[nH]1	n	n	n	n	96	n
CCc1n[nH]c(=S)n1/N=C/c1cc(Br)c(OC)cc1OC	n	n	n	n	60	n
CCOc1ccc(NC(=O)c2ccc3c(c2)CCN3S(C)(=O)=O)cc1	n	n	n	11.1	n	n
COc1cccc(OC)c1OCCOCCN1CCN(C)CC1	n	19	n	18.6	n	n
Cc1nc2scc(-c3cccs3)c2c(=O)n1CC(=O)O	n	n	n	n	n	n
Cc1ccc(N(CC(=O)Nc2cc(Cl)ccc2Oc2ccccc2)S(C)(=O)=O)cc1C	n	n	n	n	n	-7.5
C=CCNC(=S)NNC(=O)c1ccc(OCC)cc1	n	n	n	n	n	n
CC1CCN(C(=O)c2[nH]cnc2C(=O)N[C@@H](C)C(=O)OCc2ccccc2)CC1	n	n	n	n	n	n
CN(C(=O)Cn1nnc2ccccc2c1=O)C1CCCCC1	n	n	n	n	n	n
CC(Oc1ccc(Br)cc1)C(=O)Nc1ccc(S(=O)(=O)N(C)C2CCN(C)CC2)cc1 (centres undefined)	n	10	n	n	x	n
CC(C)c1cc(=O)oc2c3c4c(cc12)CCCN4CCC3	n	n	n	n	90	n
Cc1ccc(S(=O)(=O)Nc2c(Cl)c(Cl)c(O)c3ccccc23)cc1	n	n	x	n	n	n
COc1ccc(N(CC(=O)Nc2ccccc2F)S(=O)(=O)c2ccc(C)c([N+](=O)[O-])c2)cc1	n	n	n	n	n	-7.8
O=C(COC(=O)c1c(F)cccc1F)c1ccc[nH]1	n	n	x	n	n	n
COc1ccc(NC(=O)C2CSC3c4ccccc4C(=O)N23)cc1 (centres undefined)	n	n	n	n	n	n
CCOc1cc(/C=N/n2c(COc3ccccc3)n[nH]c2=S)ccc1O	n	n	n	n	n	n
O=C(O)c1ccccc1C(=O)Nc1ccc(Oc2cccc3ccccc23)cc1	n	n	n	n	n	n
CC(C)NC(=O)c1onc(CSc2ccc(F)cc2)c1C(=O)O	n	n	n	n	n	n
COc1ccc(NC(=O)c2c(NC(=O)CNCc3ccco3)sc3c2CCC3)c(OC)c1	7	n	n	n	n	n
CCCCCc1ccc(-c2ccc(/C=C/C(N)=O)cc2)nc1	n	n	n	n	n	n
c1ccc(Nc2nc(N3CCCCC3)nc(N3CCCCC3)n2)cc1	9	n	n	n	n	n
CC[n+]1c(/C=C2\C=C(C)CC(C)(C)C2)sc2ccccc21	7	n	n	n	100.0	n
COc1ccc(OCC(=O)Nc2ccc3c(c2)nc(CCN2CCN(C)CC2)n3C)cc1	n	n	n	n	70.1	n
Cc1ccccc1NC(=O)CCN1CCCCCC1	n	n	n	4.8	x	n
O=C(NCCCN1CCOCC1)C(=O)NCC1OCCCN1S(=O)(=O)c1cc(F)ccc1F (centres undefined)	n	n	n	n	75	n
Cc1cc(=O)n(C)c(=O)n1CCCCOc1ccc([N+](=O)[O-])cc1	n	n	n	n	n	n
CC1CCC2(CC1)NC(=O)N(CC(=O)NCCc1ccc(F)cc1)C2=O (centres undefined)	x	x	n	x	x	x
Cc1cccc(CN(CC(=O)N/N=C/c2ccco2)S(=O)(=O)c2ccc(Cl)cc2)c1	9	n	n	n	n	n
